Experimental data taken from ChEMBL document CHEMBL1821659, “N-Benzyl-3-sulfonamidopyrrolidines are a New Class of Bacterial DNA Gyrase Inhibitors” (ACS Med Chem Lett, 2011).
In brackets after ≈: the same amount, converted by molar mass. Activity calls are given as the source filed them. The calls are words filed in the database; no cut-off is given here.

Tests used:
[1] = test system: Escherichia coli; experiment: Antimicrobial activity against Escherichia coli BW25113 delta tolC after 14 hrs by microdilution method; assay type: functional
Outline: (§1)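 MIC determined in the E. coli BW25113 ΔtolC drug-pump knockout, which lacks a functional AcrAB-TolC multidrug efflux pump. The pump inhibitor was applied only to the wild-type strains.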

[2] = test system: Escherichia coli; experiment: Antimicrobial activity against Escherichia coli BW25113 delta tolC after 14 hrs by macrodilution method; assay type: functional; outline: as §1
[3] = Inhibition of Escherichia coli DNA gyrase assessed as DNA supercoiling using pUC19 as substrate after 30 mins by agarose gel electrophoresis
Outline: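 Gel-based supercoiling assay on pUC19. Supercoiled, linear and relaxed pUC19 were run as marker lanes. Test compounds were applied at a range of μM concentrations.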

[4] = test system: Escherichia coli; experiment: Antimicrobial activity against Escherichia coli BW25113 after 14 hrs by microdilution method in presence of efflux pump inhibitor 60 uM MC-207,110; assay type: functional; settings: BW25113, 14 h
[5] = test system: Pseudomonas aeruginosa; experiment: Antimicrobial activity against Pseudomonas aeruginosa K after 16 hrs by microdilution method in presence of efflux pump inhibitor 60 uM MC-207,110; assay type: functional
[6] = test system: Salmonella enterica; experiment: Antimicrobial activity against Salmonella enterica ATCC 19585 after 14 hrs by microdilution method in presence of efflux pump inhibitor 60 uM MC-207,110; assay type: functional; settings: ATCC 19585, 14 h
[7] = test system: Streptococcus pneumoniae; experiment: Antimicrobial activity against Streptococcus pneumoniae ATCC 10813 after 24 hrs by microdilution method; assay type: functional; settings: ATCC 10813, 24 h
[8] = test system: Escherichia coli; experiment: Antimicrobial activity against Escherichia coli BW25113 after 14 hrs by macrodilution method in presence of efflux pump inhibitor 60 uM MC-207,110; assay type: functional; settings: BW25113, 14 h
Outline: (§2)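 Run on wild-type strains, with 60 μM of the efflux pump inhibitor MC-207,110 added to potentiate compound activity.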

[9] = test system: Pseudomonas aeruginosa; experiment: Antimicrobial activity against Pseudomonas aeruginosa K after 16 hrs by macrodilution method in presence of efflux pump inhibitor 60 uM MC-207,110; assay type: functional; outline: as §2
[10] = test system: Salmonella enterica; experiment: Antimicrobial activity against Salmonella enterica ATCC 19585 after 14 hrs by macrodilution method in presence of efflux pump inhibitor 60 uM MC-207,110; assay type: functional; settings: ATCC 19585, 14 h; outline: as §2
[11] = test system: Staphylococcus aureus; experiment: Antimicrobial activity against Staphylococcus aureus FRI 100 after 14 hrs by macrodilution method; assay type: functional; settings: FRI 100, 14 h
[12] = test system: Streptococcus pneumoniae; experiment: Antimicrobial activity against Streptococcus pneumoniae ATCC 10813 after 24 hrs by macrodilution method; assay type: functional; settings: ATCC 10813, 24 h
[13] = test system: Enterococcus faecalis; experiment: Antimicrobial activity against Enterococcus faecalis 1131 after 14 hrs by macrodilution method; assay type: functional; settings: Enterococcus faecalis, 1131, 14 h
[14] = test system: Staphylococcus aureus; experiment: Antimicrobial activity against Staphylococcus aureus FRI 100 in presence of reserpine after 14 hrs; assay type: functional, organism-based
[15] = test system: Enterococcus faecalis; experiment: Antimicrobial activity against Enterococcus faecalis 1131 after 14 hrs; assay type: functional, organism-based
[16] = test system: Enterococcus faecalis; experiment: Antimicrobial activity against Enterococcus faecalis 1131 in presence of reserpine after 14 hrs; assay type: functional, organism-based
[17] = test system: Nucleic Acid; experiment: Induction of DNA damage at Escherichia coli supercoiled pUC19 bound to DNA gyrase assessed as dsDNA breaks in the absence of ATP at =<3.3 mM after 1 hrs by agarose gel electrophoresis; assay type: nucleic-acid assay

Q: Which MIC [1] does the source give for `Cc1ccc(F)cc1S(=O)(=O)N[C@H]1CCN(Cc2ccc(OC(C)C)cc2)C1` here?
A: The MIC was 140 µM (≈ 56.9 µg/mL).

Q: What about the MIC [2] of the same compound?
A: The MIC was 140 µM (≈ 56.9 µg/mL).

Q: What about the IC50 [3] of the same compound?
A: Its IC50 is 40.8 µM.

Q: What does the source list for `Cc1ccc(F)cc1S(=O)(=O)N[C@@H]1CCN(Cc2ccc(OC(C)C)cc2)C1`?
A: MIC [4]: 40 µM; MIC [5]: 80 µM; MIC [6]: 80 µM; MIC [7]: 160 µM (≈ 65 µg/mL); MIC [2]: 10 µM (≈ 4.07 µg/mL); MIC [8]: 40 µM; MIC [9]: 80 µM; MIC [10]: 80 µM; MIC [11]: > 160 µM; MIC [12]: 160 µM (≈ 65 µg/mL); MIC [13]: > 160 µM; IC50 [3]: 3.3 µM

Q: With `Cc1ccc(F)cc1S(=O)(=O)NC1CCN(Cc2ccc(CC(C)C)cc2)C1` (stereo not drawn) [GYRAMIDE B] as the compound, how does the MIC [4] read?
A: Its MIC is 40 µM.

Q: And the MIC [5]?
A: Its MIC is 40 µM.

Q: What about the MIC [6] of the same compound?
A: The MIC was 20 µM.

Q: What about the MIC [2] of the same compound?
A: Its MIC is 5 µM (≈ 2.02 µg/mL).

Q: What about the MIC [8] of the same compound?
A: Its MIC is 40 µM.

Q: What about the MIC [9] of the same compound?
A: The MIC was 40 µM.

Q: What about the MIC [10] of the same compound?
A: The MIC was 20 µM.

Q: And the MIC [11]?
A: The MIC was 80 µM (≈ 32.4 µg/mL).

Q: And the MIC [12]?
A: Its MIC is 20 µM (≈ 8.09 µg/mL).

Q: And the MIC [13]?
A: Its MIC is > 160 µM.

Q: What about the Activity [14] of the same compound?
A: The Activity was “inactive”.

Q: And the Activity [15]?
A: Its Activity is “inactive”.

Q: What about the Activity [16] of the same compound?
A: Its Activity is “inactive”.

Q: What about the IC50 [3] of the same compound?
A: Its IC50 is 0.7 µM.

Q: What does the source list for `Cc1ccc(F)cc1S(=O)(=O)NC1CCN(Cc2ccc(-c3ccccc3)cc2)C1` (stereo not drawn) [GYRAMIDE C]?
A: MIC [1]: 2.5 µM (≈ 1.06 µg/mL); MIC [4]: 20 µM; MIC [5]: 20 µM; MIC [6]: 10 µM; MIC [2]: 2.5 µM (≈ 1.06 µg/mL); MIC [8]: 20 µM; MIC [9]: 20 µM; MIC [10]: 10 µM; MIC [11]: 20 µM (≈ 8.49 µg/mL); MIC [12]: 10 µM (≈ 4.25 µg/mL); MIC [13]: > 160 µM; Activity [14]: inactive; Activity [15]: inactive; Activity [16]: inactive; IC50 [3]: 1.1 µM

Q: What does the source list for `Cc1ccc(F)cc1S(=O)(=O)NC1CCN(Cc2ccc(OC(C)C)cc2)C1` (stereo not drawn)?
A: Activity [14]: inactive; Activity [15]: inactive; Activity [16]: inactive; Activity [17]: inactive
